Measured values reported in ChEMBL document CHEMBL1135676, “Comparative molecular field analysis of substrates for an aryl sulfotransferase based on catalytic mechanism and protein homology modeling” (J Med Chem, 2002).

What follows are compounds tested against Sulfotransferase 1A1 (Rattus norvegicus, UniProt P17988) (assay: Ratio of kcat/Km determined for catalytic efficiency in sulfonation against AST IV).
Outline: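 Recombinant rat hepatic AST IV, expressed in E. coli and purified. Each reaction held 1.0 μg enzyme, 0.2 mM PAPS, 8.3 mM 2-mercaptoethanol, varying substrate and 0.25 M potassium phosphate at pH 7.0. Mixtures were preincubated 2 min at 37 °C, started with enzyme, run 10 min at 37 °C and stopped with methanol. Substrate-dependent PAP formation was read by HPLC and corrected with substrate-free controls. kcat is in min⁻¹ and apparent Km in M.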

Chain of Sulfotransferase 1A1 (P17988 whole entry): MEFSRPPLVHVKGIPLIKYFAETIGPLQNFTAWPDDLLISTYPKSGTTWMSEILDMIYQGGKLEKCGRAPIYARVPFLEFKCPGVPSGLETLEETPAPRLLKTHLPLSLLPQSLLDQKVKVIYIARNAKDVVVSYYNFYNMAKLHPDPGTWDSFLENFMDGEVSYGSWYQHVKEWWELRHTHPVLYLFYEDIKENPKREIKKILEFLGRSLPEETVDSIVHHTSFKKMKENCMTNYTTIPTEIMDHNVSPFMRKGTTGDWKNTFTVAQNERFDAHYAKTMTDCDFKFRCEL

In order of falling Ratio:
1. Oc1ccc2ccccc2c1 [BETANAPHTHOL]  4790
2. CCCc1ccc(O)cc1  2410
3. CCCCc1ccc(O)cc1  2230
4. Oc1ccc(C23C[C@H]4C[C@@H](C2)C[C@@H](C3)C4)cc1  1600
5. CCc1ccc(O)cc1  1390
6. Cc1ccc(O)cc1 [p-CRESOL]  1080
7. CCCCCc1ccc(O)cc1  784
8. Oc1ccccc1 [PHENOL]  625
9. O=[N+]([O-])c1ccc(O)c(Cl)c1  190
10. CCCCCc1ccc(CO)cc1  185
11. CCCc1ccc(CO)cc1  151
12. CCCCc1ccc(CO)cc1  147
13. O=C(CBr)Nc1ccc(O)cc1  146
14. CCCCCCc1ccc(CO)cc1  109
15. CCCC[C@H](O)c1ccccc1  103
16. OCc1ccc2ccccc2c1  101
17. Oc1ccc(-c2ccccc2)cc1  79.1
18. CCCCCCCc1ccc(O)cc1  73.4
19. CC(=O)Nc1ccc(O)cc1 [ACETAMINOPHEN]  66.7
20. ONc1ccc(Cl)cc1  45.6
21. OCc1c[nH]c2ccccc12 [INDOLE-3-CARBINOL]  38.9
22. OC1CCCc2ccccc21 (stereo not drawn)  32.4
23. OCc1cccc2ccccc12  29.4
24. Cc1ccc(CO)cc1  28.7
25. CCCCCCCCCc1ccc(O)cc1 [4-NONYLPHENOL]  28.3
26. CN(O)c1ccccc1  24.2
27. CCCN(O)c1ccccc1  20.8
28. OCc1ccccc1 [BENZYL ALCOHOL]  20.7
29. CCN(O)c1ccccc1  14.2
30. CCCCCCCc1ccc(CO)cc1  11
31. CCCCC[C@H](O)c1ccccc1  10.2
32. CCCCCC[C@H](O)c1ccccc1  8.8
33. ONc1ccccc1  6.3
34. C[C@H](O)c1ccccc1  4.6
35. O=[N+]([O-])c1ccc(CO)cc1 [PARANITROBENZYL ALCOHOL]  3.5
36. COC(=O)[C@@H](N)Cc1ccc(O)cc1 [TYROSINE METHYL ESTER]  3
37. CC[C@H](O)c1ccccc1  1.4
38. CCC[C@H](O)c1ccccc1  0.8
39. C[C@@H](O)c1ccccc1  0.4
40. OCc1ccoc1  0.4
41. CC(C)[C@H](O)c1ccccc1  0.2
42. CN[C@H](C)[C@H](O)c1ccccc1  0.1
43. CN[C@@H](C)C(O)c1ccccc1 (stereo partly drawn)  0.1
